Measurements from different studies.
Each line is one published result; the experiments were not run side by side.
Target: Serine/threonine-protein kinase Chk2 (CHEK2, Homo sapiens, UniProt O96017)

| Structure (SMILES) | effect on | technique | concentration | remaining binding [%] |
| --- | --- | --- | --- | --- |
| COc1cc(C(=O)N2CCC(N3CCN(C)CC3)CC2)ccc1Nc1ncc2c(n1)N(C)c1ccccc1C(=O)N2C | binding | competition with immobilised ligand | 10 µM | 66 |
| Cc1cc(-n2nc(Cc3cc(F)cc(C(F)(F)F)c3)nc2C)ccc1C(N)=O | cell-free assay | competition with immobilised ligand | 1 µM | 100 |
| O=C(NCCCN1CCOCC1)c1ccc(Nc2nccc(-c3cc4ccccc4s3)n2)cc1 | binding | competition with immobilised ligand | 1 µM | 79 |
| COc1cccc(CNC(=O)c2nc3scc(COCc4ccc(C(=O)O)cc4)c3c(=O)[nH]2)c1 | cell-free assay | competition with immobilised ligand | 1 µM | 92 |
| c1cncc(-c2cccc(Nc3nccc(NC4CCCCC4)n3)c2)c1 | binding | competition with immobilised ligand | 10 µM | 97 |
| CN(CCCC(F)(F)F)c1nccc(-c2cnn3ncccc23)n1 | binding |  | 1 µM | 99 |
| O=C(Nc1c[nH]nc1C(=O)NC1CCNCC1)c1cc(F)cc(F)c1 | binding | competition with immobilised ligand | 1 µM | 100 |
| C[C@H]1CCN(c2nccc(-c3cnn4ncccc34)n2)C1 | binding |  | 1 µM | 94 |
| O=C(c1ccc(Nc2nccc(-c3cc4ccccc4s3)n2)cc1)N1CCC(N2CCCC2)CC1 | binding | competition with immobilised ligand | 1 µM | 100 |
| O=C(NCc1ncc(C(F)(F)F)cc1Cl)c1ccc2c(c1)C1(CCS(=O)(=O)CC1)[C@H](C1CC1)N2S(=O)(=O)c1ccc(F)cc1 | cell-free assay | competition with immobilised ligand | 1 µM | 100 |
| C[C@@H](c1ccc(-n2cnc3c(N)ncnc32)cc1)N1CCc2nn(C)c(Cc3ccccc3)c2C1=O | binding | competition with immobilised ligand | 0.1 µM | 100 |
| Cc1cnc(Nc2ccc(C(=O)N3CCC(N4CCCC4)CC3)cc2)nc1-c1cc2ccccc2s1 | binding | competition with immobilised ligand | 1 µM | 100 |
| CC(=O)c1c(NS(C)(=O)=O)c2cc(-c3ccc(Cl)cc3)c(-c3ccc(Cl)cc3Cl)nc2n(C)c1=O | cell-free assay | competition with immobilised ligand | 1 µM | 100 |
| COc1ccnn2ncc(-c3ccnc(N(C)C)n3)c12 | binding |  | 1 µM | 87 |
| CNC(=O)Nc1ccc2c(c1)CC[C@@]21OC(=O)N(CC(=O)N(Cc2ccc(F)cc2)[C@@H](C)C(F)(F)F)C1=O | cell-free assay | competition with immobilised ligand | 1 µM | 100 |
| N[C@@H]1CCN(c2nccc(-c3cnn4ncccc34)n2)C1 | binding |  | 1 µM | 100 |
| C=CC(=O)N1CCC(C(=O)NCC(=O)N2CCN(c3nc(-c4cnc(N)nc4C(F)F)nc(N4CCOCC4)n3)CC2)CC1 | binding | competition with immobilised ligand | 1 µM | 88 |
| CN(C)c1ncc(F)c(-c2cnn3ncccc23)n1 | binding |  | 1 µM | 100 |
| Nc1ncc2c(n1)-c1c([nH]c3ccc(C#CC4CC4)cc13)CCCC2 | binding | competition with immobilised ligand | 1 µM | 86 |
| COc1cnc(Nc2cccc(S(N)(=O)=O)c2)nc1N1CCN(c2ccccc2)CC1 | binding | competition with immobilised ligand | 1 µM | 96 |
| CO[C@@H](C)c1c(Nc2ccc([C@@H](N(C)C(=O)C3CCS(=O)(=O)CC3)C(F)(F)F)cc2)cnc2cc(Cl)nn12 | cell-free assay | competition with immobilised ligand | 1 µM | 100 |
| CC1CCCN1c1nccc(-c2cnn3ncccc23)n1 (stereo not drawn) | binding |  | 1 µM | 100 |
| CCS(=O)(=O)c1cc2cc(C[C@@](O)(CC(C)(C)c3ccc(F)cc3C(N)=O)C(F)(F)F)[nH]c2cn1 | cell-free assay | competition with immobilised ligand | 1 µM | 84 |
| CN(C)c1nccc(-c2cnn3ncccc23)n1 | binding |  | 1 µM | 100 |
